ChEMBL document CHEMBL3588757, “Structure-based design, synthesis and biological testing of piperazine-linked bis-epipodophyllotoxin etoposide analogs” (Bioorg Med Chem, 2015)
Activity calls are given as the source filed them. The calls are words filed in the database; no cut-off is given here.

Key:
UACC-257 = assay: Cytotoxicity against human UACC257 cells assessed as cell growth at 0.005 uM by SRB assay; format: functional; details: read-out: Activity
786-0 = assay: Cytotoxicity against human 786-0 cells assessed as cell growth at 5 uM by SRB assay; format: functional; details: read-out: Activity
SF-539 = assay: Cytotoxicity against human SF539 cells assessed as cell growth at 50 uM by SRB assay; format: functional; details: read-out: Activity
BT-549 = assay: Cytotoxicity against human BT549 cells assessed as cell growth at 5 uM by SRB assay; format: functional; details: read-out: Activity
ACHN = assay: Cytotoxicity against human ACHN cells assessed as cell growth at 5 uM by SRB assay; format: functional; details: read-out: Activity
TK-10 = assay: Cytotoxicity against human TK10 cells assessed as cell growth at 0.005 uM by SRB assay; format: functional; details: read-out: Activity
KM12 = assay: Cytotoxicity against human KM12 cells by SRB assay; format: functional
How it was run: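 NCI-60 panel screen; 5-dose testing giving GI50 per cell line, plus a single 10 µM one-dose test. Method details not given beyond the NCI screen.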

K562 [1] = assay: Induction of apoptosis in human K562 cells assessed as increase in proportion of apoptotic and apoptotic/necrotic cells at 1 uM after 24 to 48 hrs by annexin V-FITC/propidium iodide staining based two-color fluorescence flow cytometry; format: functional, cell-based
How it was run: (§1)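 K562 cells (1 × 10^6/mL), untreated or given 1 µM compound (10 µM etoposide control) at 37 °C for 24 h or 48 h. Annexin V-FITC plus propidium iodide two-colour flow cytometry. Cells are scored as viable, apoptotic-only (annexin+/PI−), apoptotic/necrotic (annexin+/PI+) or necrotic.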

CHO [2] = assay: Induction of apoptosis in CHO cells assessed as increase in sub-G0/G1 cell population at 1 uM after 49 hrs by propidium iodide staining based flow cytometry; format: functional; details: Cricetulus griseus
How it was run: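 CHO cells grown to confluence in α-MEM/10% FCS, serum-starved 48 h (0% FCS), then seeded at 2 × 10^5 cells/mL and repleted with 10% FCS. Continuously treated from repletion with 1 µM compound (10 µM etoposide, DMSO control) for various times. Propidium iodide DNA staining, flow cytometric phase distribution including sub-G0/G1.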

SK-OV-3 = assay: Cytotoxicity against human SKOV3 cells assessed as cell growth at 50 uM by SRB assay; format: functional; details: read-out: Activity
CHO [3] = assay: Induction of cell cycle arrest in CHO cells assessed as accumulation at G2/M phase at 1 uM by propidium iodide staining based flow cytometry; format: functional; details: Cricetulus griseus
K562 [4] = assay: Induction of apoptosis in human K562 cells assessed as increase in caspase 3/7 activity at 1 uM by luminescence analysis; format: functional, cell-based; details: TDE = time-dependent effect
How it was run: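 K562 cells at 2 × 10^5 cells/mL treated with vehicle or 1 µM compound for 24 or 48 h. Lysates assayed with a luminogenic DEVD-aminoluciferin caspase-3/7 substrate and read by luminescence. Four wells (eight for control); unpaired t-test vs control; repeated on two days.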

K562 [5] = assay: Induction of apoptosis in human K562 cells assessed as decrease in proportion of viable cells at 1 uM after 24 to 48 hrs by annexin V-FITC/propidium iodide staining based two-color fluorescence flow cytometry; format: functional, cell-based; how it was run: as §1
SN12C = assay: Cytotoxicity against human SN12C cells assessed as cell growth at 50 uM by SRB assay; format: functional; details: read-out: Activity
[6] = molecular target: DNA topoisomerase 2-alpha (Homo sapiens) (UniProt P11388); assay: Inhibition of full-length human recombinant topoisomerase 2-alpha-mediated decatenation activity of kDNA at >10 uM by ethidium bromide based gel-assay
[7] = molecular target: DNA topoisomerase 2-alpha (Homo sapiens) (UniProt P11388); assay: Inhibition of full-length human recombinant topoisomerase 2-alpha assessed as conversion of […] DNA at 100 uM by ethidium bromide based gel-assay
[8] = read-out: LC50 (the source's name)
[9] = read-out: pLC50 (the source's name) (converted)

Sequence of DNA topoisomerase 2-alpha (Homo sapiens) (P11388 whole entry): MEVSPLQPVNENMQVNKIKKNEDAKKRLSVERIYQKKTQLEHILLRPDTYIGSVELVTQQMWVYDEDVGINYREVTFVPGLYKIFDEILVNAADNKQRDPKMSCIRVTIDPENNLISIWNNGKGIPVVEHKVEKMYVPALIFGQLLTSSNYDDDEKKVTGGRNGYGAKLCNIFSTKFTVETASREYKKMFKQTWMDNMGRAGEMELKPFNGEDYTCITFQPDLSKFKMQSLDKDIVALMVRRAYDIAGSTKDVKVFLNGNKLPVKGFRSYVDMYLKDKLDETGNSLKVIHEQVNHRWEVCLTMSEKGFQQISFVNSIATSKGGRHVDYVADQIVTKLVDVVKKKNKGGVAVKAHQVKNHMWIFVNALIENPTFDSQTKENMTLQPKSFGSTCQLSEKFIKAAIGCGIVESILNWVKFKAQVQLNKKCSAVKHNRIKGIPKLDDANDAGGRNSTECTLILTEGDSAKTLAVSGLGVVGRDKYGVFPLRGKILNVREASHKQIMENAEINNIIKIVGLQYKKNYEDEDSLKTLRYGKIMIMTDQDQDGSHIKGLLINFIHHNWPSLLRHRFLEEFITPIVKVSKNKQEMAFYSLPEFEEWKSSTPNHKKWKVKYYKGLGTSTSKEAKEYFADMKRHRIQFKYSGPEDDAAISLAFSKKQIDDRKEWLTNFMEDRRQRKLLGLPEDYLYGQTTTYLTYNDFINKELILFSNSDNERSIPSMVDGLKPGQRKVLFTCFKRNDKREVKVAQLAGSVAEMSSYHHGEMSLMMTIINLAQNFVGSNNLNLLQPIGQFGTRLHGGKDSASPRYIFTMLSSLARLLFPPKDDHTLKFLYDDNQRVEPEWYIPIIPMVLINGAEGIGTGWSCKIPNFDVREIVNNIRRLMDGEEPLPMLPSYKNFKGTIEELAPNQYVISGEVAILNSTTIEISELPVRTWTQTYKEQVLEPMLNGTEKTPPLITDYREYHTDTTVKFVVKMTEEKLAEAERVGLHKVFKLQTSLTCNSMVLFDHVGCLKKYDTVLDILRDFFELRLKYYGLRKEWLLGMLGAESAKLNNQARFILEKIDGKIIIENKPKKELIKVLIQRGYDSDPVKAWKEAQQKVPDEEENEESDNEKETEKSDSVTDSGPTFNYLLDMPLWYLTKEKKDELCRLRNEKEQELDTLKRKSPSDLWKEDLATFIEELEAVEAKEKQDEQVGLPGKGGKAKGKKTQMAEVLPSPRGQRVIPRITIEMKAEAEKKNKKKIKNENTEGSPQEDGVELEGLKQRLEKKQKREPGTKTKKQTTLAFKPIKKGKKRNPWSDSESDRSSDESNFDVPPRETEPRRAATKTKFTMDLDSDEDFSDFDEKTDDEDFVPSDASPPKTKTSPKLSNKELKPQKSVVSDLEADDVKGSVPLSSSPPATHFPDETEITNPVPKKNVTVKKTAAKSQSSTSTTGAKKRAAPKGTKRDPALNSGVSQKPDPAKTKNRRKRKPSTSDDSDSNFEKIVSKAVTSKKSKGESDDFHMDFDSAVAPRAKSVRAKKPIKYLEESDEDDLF

Structure (SMILES)	growth at 0.005 µM (UACC-257) [%]	growth at 5 µM (786-0) [%]	growth at 5 µM (BT-549) [%]	growth at 5 µM (ACHN) [%]	growth at 0.005 µM (TK-10) [%]	GI50 (KM12; read-out: GI50) [µM]	CC50 (KM12; [8]) [µM]	TGI (KM12; read-out: TGI) [µM]	GI50 (KM12; read-out: pGI50 (converted)) [µM]	CC50 (KM12; [9]) [µM]	TGI (KM12; read-out: pTGI (converted)) [µM]	also measured
COc1cc([C@@H]2c3cc4c(cc3[C@@H](NC(=O)CN3CCN(CCCCCCN5CCN(CC(=O)N[C@@H]6c7cc8c(cc7[C@@H](c7cc(OC)c(O)c(OC)c7)[C@H]7C(=O)OC[C@@H]76)OCO8)CC5)CC3)[C@H]3COC(=O)[C@H]23)OCO4)cc(OC)c1O	99	40	-5	73	101	3.79	> 50	> 50	3.8	> 50.1	> 50.1	growth at 50 µM (SF-539): -38%
COc1cc([C@@H]2c3cc4c(cc3[C@@H](NC(=O)CN3CCN(CCCCCCCCCCN5CCN(CC(=O)N[C@@H]6c7cc8c(cc7[C@@H](c7cc(OC)c(O)c(OC)c7)[C@H]7C(=O)OC[C@@H]76)OCO8)CC5)CC3)[C@H]3COC(=O)[C@H]23)OCO4)cc(OC)c1O	96	-13	-66	-77	93	0.892	> 50	2.95	0.891	> 50.1	2.95	Activity (K562 [1]): Active; Activity (CHO [2]): Active; growth at 50 µM (SK-OV-3): -100%; Activity (CHO [3]): Active; Activity (K562 [4]): tde; Activity (K562 [5]): Active; growth at 50 µM (SN12C): -44%; Inhibition of decatenation activity (qualitative) [6]: Active; Inhibition (qualitative activity call) [7]: Active
